Data on two compounds can be found in paper PMC6139073 (Cancer research, 2018).

In one data set the test system is FZD1/2. Kind of data set: FZD1/2 immunohistochemistry. It is filed as in vivo, human. The conditions noted are these: run-in and concurrent arms combined; H-score over 50 positive. The method in brief: (§1)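 Tumour biopsies from the expansion cohort (20 patients with metastatic irinotecan- and oxaliplatin-refractory CRC on MEK inhibitor plus Wnt-modulator combination); two core biopsies per patient, taken pre- and post-treatment. IHC with hematoxylin counterstain; brown membrane/cytoplasmic staining was scored positive. H-score (0–300) was derived from the proportion and intensity of stained tumour cells in the predominant compartment. Values over 50 were positive, and results were summarised descriptively.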

For data set [1] the following is noted: single agent; cited from earlier work.
For data set [2] the following is noted: in vivo; cited from earlier work.
The test system of another data set is p-ERK. In words: p-ERK immunohistochemistry. The following applies: run-in and concurrent arms combined; H-score over 50 positive. The format is in vivo, human. In short, it runs like this:
as §1

Data set [3] can be described thus: Plasma pharmacokinetics in patients. The format is in vivo, human.
For data set [4] the following is noted: in vivo; cited from earlier work. This is another data set of the same source.
In data set [5] the test system is advanced BRAF V600E or V600K mutated melanoma. The following applies: single agent, cited from earlier work.

As a reminder, the Cmax is the peak of the concentration-time curve. One may read the half-life as how long it takes for the measured level to halve. Higher therefore signals slow decline.

For `Cn1cnc2c(F)c(Nc3ccc(Br)cc3Cl)c(C(=O)NOCCO)cc21` [selumetinib], the “patients positive for FZD1/2 post-treatment” value in the data set with FZD1/2 is on record as 11 out of 15. In addition, in data set [1], the “Recommended Phase II Dose (RP2D)” value is on record as 100 mg BID. Besides, in data set [2], the “mean half-life (t½)” value is on record as 5 to 8 h. Moreover, the “patients positive for p-ERK post-treatment” value in the data set with p-ERK is listed as 14 out of 15. For the same compound, the “difference in pharmacokinetics of selumetinib given alone versus with CsA” value in data set [3] (day -7 vs C1D1) is given as “no substantial difference”. Also, the peak concentration (Cmax) in data set [3] (human, plasma, oral) was determined as 1250 ng/mL. In data set [3] (human, plasma, oral, 75 mg), the Cmax came to 1550 ng/mL and the half-life was 6.4 h. Also, in data set [4], the “Visual changes, patients” value was 12%; the dose limiting toxicity result is “grade 3 acneiform rash and pleural effusion”.
Turning to `CC(=O)Nc1cccc(-n2c(=O)n(C3CC3)c(=O)c3c(Nc4ccc(I)cc4F)n(C)c(=O)c(C)c32)c1` [trametinib], the median progression-free survival in data set [5] (vs 1.5 in comparator, p < 0.001) is 4.8 mos. Also, the 6-month survival rate in data set [5] (vs 67% in comparator) is listed as 81%.
